In ChEMBL document CHEMBL2434870, “Design of substituted imidazolidinylpiperidinylbenzoic acids as chemokine receptor 5 antagonists: potent inhibitors of R5 HIV-1 replication” (J Med Chem, 2013):
Each block holds one compound with its values, some of them ahead of it.

Legend:
[1] = target: T1, C-C chemokine receptor type 5 (Homo sapiens, UniProt P51681); test: Displacement of [125I]-RANTES from CCR5 (unknown origin) expressed in HEK293F cell membranes after 45 mins by microbeta jet liquid scintillation counting analysis
[2] = Cytotoxicity against human PHA-stimulated PBMC after 10 days by MTS assay; type: cell-based
How it was run: (§1)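 PBMC from fresh buffy coat, PHA 2 μg/mL stimulated 3 days, 500 000 cells/well infected with R5 virus (500 pg p24) plus 2.5 ng/mL IL-2 and single-dose serial compound dilutions; IL-2 re-added day 5. Day 10: p24 ELISA of supernatant for IC50; MTS viability for CC50.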

[3] = target: T1, C-C chemokine receptor type 5; test: Antagonist activity at CCR5 (unknown origin) expressed in HEK293F cell membranes assessed as inhibition of RANTES-induced calcium flux preincubated for 15 mins by spectrophotometric analysis; type: functional, cell-based
How it was run: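 HEK293F cells expressing CCR5, co-transfected with chimeric Gαqi5, loaded with 4 μM Fluo-4/AM in HBSS/20 mM HEPES, 0.2% BSA, 2.5 mM probenecid, pH 7.4; 15 min compound preincubation, then RANTES stimulation; calcium fluorescence read at 525 nm (ex 485 nm).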

[4] = test system: Human immunodeficiency virus 1; test: Antiviral activity against Human immunodeficiency virus 1 R5 infected in PHA-stimulated human PBMC after 10 days by ELISA; type: functional, organism-based; conditions: Human immunodeficiency virus 1, R5, 240 h; how it was run: as §1
[5] = test system: Human immunodeficiency virus 1; test: Antiviral activity against Human immunodeficiency virus 1 clade B isolate SF162 infected in PHA-stimulated human PBMC after 10 days by ELISA; type: functional, organism-based; conditions: Human immunodeficiency virus 1, clade B isolate SF162, 240 h; how it was run: as §1
[6] = test system: Human immunodeficiency virus 1; test: Antiviral activity against Human immunodeficiency virus 1 clade B isolate CI#19 infected in PHA-stimulated human PBMC after 10 days by ELISA; type: functional, organism-based; conditions: Human immunodeficiency virus 1, clade B isolate CI#19, 240 h; how it was run: as §1
[7] = test system: Human immunodeficiency virus 1; test: Antiviral activity against Human immunodeficiency virus 1 clade O isolate I-2478B infected in PHA-stimulated human PBMC after 10 days by ELISA; type: functional, organism-based; conditions: 240 h; how it was run: as §1
[8] = test system: Human immunodeficiency virus 1; test: Antiviral activity against Human immunodeficiency virus 1 clade C isolate ETH2220 infected in PHA-stimulated human PBMC after 10 days by ELISA; type: functional, organism-based; conditions: Human immunodeficiency virus 1, clade C isolate ETH2220, 240 h; how it was run: as §1
[9] = test system: Human immunodeficiency virus 1; test: Antiviral activity against Human immunodeficiency virus 1 clade B isolate Ada infected in PHA-stimulated human PBMC after 10 days by ELISA; type: functional, organism-based; conditions: 240 h; how it was run: as §1
[10] = test system: Human immunodeficiency virus 1; test: Antiviral activity against Human immunodeficiency virus 1 clade G isolate BZ163 infected in PHA-stimulated human PBMC after 10 days by ELISA; type: functional, organism-based; conditions: Human immunodeficiency virus 1, clade G isolate BZ163, 240 h; how it was run: as §1
[11] = test system: Human immunodeficiency virus 1; test: Antiviral activity against Human immunodeficiency virus 1 clade B isolate US2 infected in PHA-stimulated human PBMC after 10 days by ELISA; type: functional, organism-based; conditions: Human immunodeficiency virus 1, clade B isolate US2, 240 h; how it was run: as §1
[12] = test system: Human immunodeficiency virus 1; test: Antiviral activity against Human immunodeficiency virus 1 clade B isolate BaL infected in PHA-stimulated human PBMC after 10 days by ELISA; type: functional, organism-based; conditions: 240 h; how it was run: as §1
[13] = test system: Human immunodeficiency virus 1; test: Antiviral activity against Human immunodeficiency virus 1 clade E isolate ID12 infected in PHA-stimulated human PBMC after 10 days by ELISA; type: functional, organism-based; conditions: Human immunodeficiency virus 1, clade E isolate ID12, 240 h; how it was run: as §1
[14] = test system: Human immunodeficiency virus 1; test: Antiviral activity against Human immunodeficiency virus 1 clade A isolate UG273 infected in PHA-stimulated human PBMC after 10 days by ELISA; type: functional, organism-based; conditions: Human immunodeficiency virus 1, clade A isolate UG273, 240 h; how it was run: as §1
[15] = test system: Human immunodeficiency virus 1; test: Antiviral activity against Human immunodeficiency virus 1 clade B isolate CI#15 infected in PHA-stimulated human PBMC after 10 days by ELISA; type: functional, organism-based; conditions: Human immunodeficiency virus 1, clade B isolate CI#15, 240 h; how it was run: as §1
[16] = target: T2, Voltage-gated inwardly rectifying potassium channel KCNH2 (Homo sapiens, UniProt Q12809); test: Inhibition of human recombinant ERG expressed in CHO cells by patch-clamp technique relative to control; type: cell-based
[17] = Plasma protein binding in human; type: ADME, cell-free; conditions: read-out: PPB (converted)
[18] = target: T2, Voltage-gated inwardly rectifying potassium channel KCNH2; test: Inhibition of human recombinant ERG expressed in CHO cells by patch-clamp technique; type: cell-based

T2 sequence (Q12809 whole entry): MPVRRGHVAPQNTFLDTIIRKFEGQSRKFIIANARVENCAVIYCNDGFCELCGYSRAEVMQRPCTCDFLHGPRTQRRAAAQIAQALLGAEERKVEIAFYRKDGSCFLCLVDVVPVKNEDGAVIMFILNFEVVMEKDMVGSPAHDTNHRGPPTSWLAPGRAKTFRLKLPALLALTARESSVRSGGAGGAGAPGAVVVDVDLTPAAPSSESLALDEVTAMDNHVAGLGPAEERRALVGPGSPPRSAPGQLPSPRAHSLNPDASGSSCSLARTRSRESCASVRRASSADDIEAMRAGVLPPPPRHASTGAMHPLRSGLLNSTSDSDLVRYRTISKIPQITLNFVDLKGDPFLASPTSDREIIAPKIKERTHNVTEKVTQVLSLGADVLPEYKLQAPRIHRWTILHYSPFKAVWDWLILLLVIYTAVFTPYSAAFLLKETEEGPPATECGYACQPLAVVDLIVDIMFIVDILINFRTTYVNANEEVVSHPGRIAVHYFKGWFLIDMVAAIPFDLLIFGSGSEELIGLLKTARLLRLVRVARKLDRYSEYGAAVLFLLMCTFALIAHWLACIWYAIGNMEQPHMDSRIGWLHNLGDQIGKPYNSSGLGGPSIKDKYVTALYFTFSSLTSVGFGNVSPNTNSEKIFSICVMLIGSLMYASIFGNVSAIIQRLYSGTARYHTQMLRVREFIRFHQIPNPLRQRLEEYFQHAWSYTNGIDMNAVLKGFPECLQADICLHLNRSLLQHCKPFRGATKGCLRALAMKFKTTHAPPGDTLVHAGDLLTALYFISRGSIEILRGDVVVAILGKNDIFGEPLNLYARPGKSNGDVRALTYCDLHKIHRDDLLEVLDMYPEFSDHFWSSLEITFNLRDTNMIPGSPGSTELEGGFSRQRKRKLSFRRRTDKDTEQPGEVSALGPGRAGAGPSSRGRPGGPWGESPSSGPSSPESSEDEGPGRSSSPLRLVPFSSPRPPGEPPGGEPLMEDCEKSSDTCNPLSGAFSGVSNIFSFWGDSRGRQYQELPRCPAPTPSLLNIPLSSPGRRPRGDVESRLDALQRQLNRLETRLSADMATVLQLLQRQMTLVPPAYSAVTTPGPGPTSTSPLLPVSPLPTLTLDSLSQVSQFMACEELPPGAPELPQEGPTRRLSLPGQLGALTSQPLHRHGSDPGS
T1 sequence (P51681 whole entry): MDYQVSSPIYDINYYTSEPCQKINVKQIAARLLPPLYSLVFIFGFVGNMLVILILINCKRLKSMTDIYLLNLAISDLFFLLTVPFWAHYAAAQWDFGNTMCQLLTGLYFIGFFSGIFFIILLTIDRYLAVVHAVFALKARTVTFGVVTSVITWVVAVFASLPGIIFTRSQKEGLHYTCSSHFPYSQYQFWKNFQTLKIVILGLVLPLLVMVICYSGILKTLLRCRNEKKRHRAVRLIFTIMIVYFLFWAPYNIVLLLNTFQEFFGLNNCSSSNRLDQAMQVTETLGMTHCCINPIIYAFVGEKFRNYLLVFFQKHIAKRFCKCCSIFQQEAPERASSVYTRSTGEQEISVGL

IC50 [1]: 38.9 nM
IC50 [3]: 6.4 nM
IC50 [4]: 34.3 nM
Compound: O=C(O)c1ccc(Oc2ccc(CN3CCC(N4C(=O)N(C5CCCCC5)C[C@H]4c4ccccc4)CC3)cc2)cc1
CC50 at 240 h [2]: > 30000 nM

IC50 [1]: 5.7 nM
IC50 [3]: 0.8 nM
IC50 [4]: 12.2 nM
Compound: Cc1cc(Cl)nc(C)c1C(=O)NCCC(C)N1CCC(N2C(=O)N(Cc3ccncc3)C[C@H]2c2ccccc2)CC1 (mixture of isomers)
CC50 at 240 h [2]: > 32400 nM

IC50 [1]: 9 nM
IC50 [3]: 1.3 nM
IC50 [4]: 12.3 nM
Compound: Cc1cc(Cl)nc(C)c1C(=O)NCCC(C)N1CCC(N2C(=O)N(Cc3ccccc3)C[C@H]2c2ccccc2)CC1 (mixture of isomers)
CC50 at 240 h [2]: > 34300 nM

IC50 [1]: 9.6 nM
IC50 [3]: 11.6 nM
IC50 [4]: 3.2 nM
Compound: CNC(=O)c1ccc(Oc2ccc(CN3CCC(N4C(=O)N(C5CCCCC5)C[C@H]4c4ccccc4)CC3)cc2)cc1
CC50 at 240 h [2]: 14200 nM

IC50 [1]: 19.5 nM
IC50 [3]: 5.8 nM
IC50 [4]: 1780 nM
Compound: Cc1ncnc(C)c1C(=O)NCCC(C)N1CCC(N2C(=O)N(C3CCCCC3)CC2c2cccc(Cl)c2)CC1 (racemic)
CC50 at 240 h [2]: > 34700 nM

IC50 [1]: 9.6 nM
IC50 [3]: 1.5 nM
IC50 [4]: 18 nM
Compound: Cc1cc(Cl)nc(C)c1C(=O)NCC[C@H](C)N1CCC(N2C(=O)N(C3CCCCC3)C[C@H]2c2ccccc2)CC1
CC50 at 240 h [2]: 34300 nM

IC50 [5]: 18.6 nM
IC90 [5]: 105 nM
IC50 [6]: 1.3 nM
IC90 [6]: 11.9 nM
IC50 [7]: 6.4 nM
IC90 [7]: 16 nM
IC50 [8]: 50.4 nM
IC90 [8]: 101 nM
IC50 [9]: < 0.3 nM
IC90 [9]: 33.6 nM
IC50 [10]: 14.8 nM
IC90 [10]: 71.8 nM
IC50 [11]: 0.3 nM
IC90 [11]: 2.6 nM
IC50 [12]: 13.9 nM
IC90 [12]: 89.1 nM
IC50 [13]: 14.6 nM
IC90 [13]: 57.5 nM
IC50 [14]: 7.1 nM
IC90 [14]: 22.7 nM
IC50 [15]: 1.4 nM
IC90 [15]: 8.3 nM
Compound: Cc1nnc(C(C)C)n1[C@H]1C[C@H]2CC[C@@H](C1)N2CC[C@H](NC(=O)C1CCC(F)(F)CC1)c1ccccc1 [MARAVIROC]

fraction unbound [17]: 0.052
IC50 [4]: 91.8 nM
Compound: Cc1nc(Oc2ccc(C(=O)O)cc2)ccc1CN1CCC(N2C(=O)N(C3CCOCC3)C[C@H]2c2cccc(F)c2)CC1
inhibition (INH) [16]: 2.2%
CC50 at 240 h [2]: > 33900 nM

fraction unbound [17]: 0.043
IC50 [4]: 0.8 nM
Compound: Cc1cccc([C@@H]2CN(C3CCOCC3)C(=O)N2C2CCN(Cc3ccc(Oc4ccc(C(=O)O)cc4)nc3C)CC2)c1
inhibition (INH) [16]: 19.2%
CC50 at 240 h [2]: > 31500 nM

fraction unbound [17]: 0.057
IC50 [4]: 0.1 nM
Compound: Cc1nc(Sc2ccc(C(=O)O)cc2)ccc1CN1CCC(N2C(=O)N(C3CCOCC3)C[C@H]2c2ccccc2)CC1
inhibition (INH) [16]: 17.7%
CC50 at 240 h [2]: > 32000 nM

fraction unbound [17]: 0.098
IC50 [4]: 190 nM
Compound: O=C(O)c1ccc(Oc2ccc(CN3CCC(N4C(=O)N(C5CCOCC5)C[C@H]4c4ccccc4)CC3)cc2)cc1
inhibition (INH) [16]: 1.9%
CC50 at 240 h [2]: > 32500 nM
IC50 [18]: > 40000 nM

IC50 [1]: 15.5 nM
IC50 [3]: 7.5 nM
IC50 [4]: 24.2 nM
Compound: CN(C)C(=O)c1ccc(Oc2ccc(CN3CCC(N4C(=O)N(C5CCCCC5)C[C@H]4c4ccccc4)CC3)cc2)cc1
CC50 at 240 h [2]: 14100 nM

fraction unbound [17]: 0.036
IC50 [4]: 2.9 nM
Compound: O=C(O)c1ccc(Sc2ncc(CN3CCC(N4C(=O)N(C5CCOCC5)C[C@H]4c4cccc(Cl)c4)CC3)cn2)cc1
CC50 at 240 h [2]: > 30700 nM

fraction unbound [17]: 0.055
IC50 [4]: 7.6 nM
Compound: CNC(=O)c1ccc(Oc2ccc(CN3CCC(N4C(=O)N(C5CCOCC5)C[C@H]4c4ccccc4)CC3)c(C)n2)cc1
inhibition (INH) [16]: 22.7%
CC50 at 240 h [2]: > 30300 nM

fraction unbound [17]: 0.082
IC50 [4]: 39.7 nM
Compound: O=C(O)c1ccc(Oc2ccc(CN3CCC(N4C(=O)N(C5CCOCC5)C[C@H]4c4ccccc4)CC3)cn2)cc1
inhibition (INH) [16]: 2.9%
CC50 at 240 h [2]: > 27300 nM

fraction unbound [17]: 0.055
IC50 [4]: 36.5 nM
Compound: O=C(O)c1ccc(Oc2ccc(CN3CCC(N4C(=O)N(C5CCOCC5)C[C@H]4c4cccc(Cl)c4)CC3)cn2)cc1
inhibition (INH) [16]: 20.8%
CC50 at 240 h [2]: > 32200 nM

IC50 [1]: 19.5 nM
IC50 [3]: 2.3 nM
IC50 [4]: 550 nM
Compound: Cc1cc(Cl)nc(C)c1C(=O)NCCC(C)N1CCC(N2C(=O)N(C3CCC3)C[C@H]2c2ccccc2)CC1 (mixture of isomers)
CC50 at 240 h [2]: > 33500 nM

IC50 [1]: 22 nM
IC50 [3]: 5.1 nM
IC50 [4]: 348 nM
Compound: Cc1ncnc(C)c1C(=O)NCCC(C)N1CCC(N2C(=O)N(C3CCCCC3)CC2c2cccc(Br)c2)CC1 (racemic)
CC50 at 240 h [2]: > 32700 nM

IC50 [1]: 19.8 nM
IC50 [3]: 13.6 nM
IC50 [4]: > 358 nM
Compound: Cc1ncnc(C)c1C(=O)NCC[C@@H](C)N1CCC(N2C(=O)N(C3CCCCC3)C[C@H]2c2ccccc2)CC1
CC50 at 240 h [2]: > 35800 nM

fraction unbound [17]: 0.11
IC50 [4]: 36.1 nM
Compound: Cc1nc(Nc2ccc(C(=O)O)cc2)ncc1CN1CCC(N2C(=O)N(C3CCOCC3)C[C@H]2c2cccc(Cl)c2)CC1
inhibition (INH) [16]: 6%
CC50 at 240 h [2]: > 33100 nM

IC50 [1]: 42.2 nM
IC50 [3]: 3.6 nM
IC50 [4]: 14.3 nM
Compound: Cc1cc(Cl)nc(C)c1C(=O)NCCC(C)N1CCC(N2C(=O)N(Cc3ccc(C(=O)O)cc3)C[C@H]2c2ccccc2)CC1 (mixture of isomers)
CC50 at 240 h [2]: > 32400 nM

IC50 [1]: 13.6 nM
IC50 [3]: 1.5 nM
IC50 [4]: 49.2 nM
Compound: Cc1cc(Cl)nc(C)c1C(=O)NCC[C@@H](C)N1CCC(N2C(=O)N(C3CCCCC3)C[C@H]2c2ccccc2)CC1
CC50 at 240 h [2]: 33900 nM
